Legend:
[1] = biological target: Histamine H3 receptor (Mus musculus) (UniProt P58406); experiment: In vivo effects in mice against H3 receptor on N6-methylhistamine levels in brain (following oral dosing of compound); format: functional, organism-based
How it was run: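 Swiss mice fasted 24 h, dosed orally; decapitated 90 min later and cerebral cortex homogenized in ice-cold 0.4 M perchloric acid. Nτ-methylhistamine measured by radioimmunoassay.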

Histamine H3 receptor [2] = biological target: T1, Histamine H3 receptor (Homo sapiens, UniProt Q9Y5N1); experiment: Displacement of [125I]iodoproxyfan from human histamine H3 receptor expressing CHO cells; format: cell-based
Histamine H3 receptor [3] = biological target: Histamine H3 receptor (Cavia porcellus, UniProt Q9JI35); experiment: Potency at histamine H3 receptor subtype, was tested on guinea pig right ileum; format: tissue-based; conditions: read-out: pA2 (converted)
Histamine H1 receptor = Histamine H1 receptor (Cavia porcellus, UniProt P31389); experiment: Potency at histamine H1 receptor subtype, was tested on guinea pig right ileum; format: tissue-based; conditions: read-out: pA2 (converted)
Histamine H2 receptor = Histamine H2 receptor (Cavia porcellus, UniProt P47747); experiment: Potency at histamine H2 receptor subtype, was tested on guinea pig right atrium; format: tissue-based, Cardiac atrium; conditions: read-out: pA2 (converted)
Histamine H3 receptor [4] = biological target: T1, Histamine H3 receptor; experiment: biochemical
[5] = biological target: Histamine N-methyltransferase (Rattus norvegicus, UniProt Q01984); experiment: Compound was tested against histamine N-methyl-transferase in rat brain [EC 2.1.1.8](relative weak affinity on rat enzyme); format: tissue-based
Histamine N-methyltransferase, sequence (Q01984 whole entry): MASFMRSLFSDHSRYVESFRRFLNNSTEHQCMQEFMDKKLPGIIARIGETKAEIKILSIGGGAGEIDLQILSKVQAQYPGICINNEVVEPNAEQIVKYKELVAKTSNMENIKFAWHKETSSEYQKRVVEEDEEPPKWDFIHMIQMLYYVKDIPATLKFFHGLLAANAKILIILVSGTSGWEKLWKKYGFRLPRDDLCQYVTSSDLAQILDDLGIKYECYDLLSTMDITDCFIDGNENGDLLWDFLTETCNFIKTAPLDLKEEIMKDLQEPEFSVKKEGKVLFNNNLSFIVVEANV

T1 sequence (Q9Y5N1 whole entry): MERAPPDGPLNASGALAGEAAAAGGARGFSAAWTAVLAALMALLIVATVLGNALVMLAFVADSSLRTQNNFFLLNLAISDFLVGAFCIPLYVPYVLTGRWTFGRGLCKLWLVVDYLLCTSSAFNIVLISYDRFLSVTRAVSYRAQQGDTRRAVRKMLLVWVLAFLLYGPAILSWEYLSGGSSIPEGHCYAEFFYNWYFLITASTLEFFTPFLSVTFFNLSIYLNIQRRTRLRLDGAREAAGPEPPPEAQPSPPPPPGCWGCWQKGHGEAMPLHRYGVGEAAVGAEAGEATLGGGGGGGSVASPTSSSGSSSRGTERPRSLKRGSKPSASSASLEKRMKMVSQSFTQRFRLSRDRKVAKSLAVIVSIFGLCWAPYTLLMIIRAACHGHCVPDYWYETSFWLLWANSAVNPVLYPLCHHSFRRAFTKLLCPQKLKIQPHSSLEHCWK
Histamine H2 receptor, sequence (P47747 whole entry): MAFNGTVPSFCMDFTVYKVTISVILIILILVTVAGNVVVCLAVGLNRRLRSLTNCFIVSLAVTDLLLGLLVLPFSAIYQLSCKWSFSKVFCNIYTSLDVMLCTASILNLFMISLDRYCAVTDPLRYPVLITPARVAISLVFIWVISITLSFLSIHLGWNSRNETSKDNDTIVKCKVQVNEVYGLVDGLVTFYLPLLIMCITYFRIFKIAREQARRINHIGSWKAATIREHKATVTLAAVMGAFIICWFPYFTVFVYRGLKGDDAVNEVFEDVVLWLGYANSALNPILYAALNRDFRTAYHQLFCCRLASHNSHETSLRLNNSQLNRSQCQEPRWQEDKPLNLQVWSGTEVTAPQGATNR
Histamine H3 receptor (Cavia porcellus, UniProt Q9JI35), sequence (Q9JI35 whole entry): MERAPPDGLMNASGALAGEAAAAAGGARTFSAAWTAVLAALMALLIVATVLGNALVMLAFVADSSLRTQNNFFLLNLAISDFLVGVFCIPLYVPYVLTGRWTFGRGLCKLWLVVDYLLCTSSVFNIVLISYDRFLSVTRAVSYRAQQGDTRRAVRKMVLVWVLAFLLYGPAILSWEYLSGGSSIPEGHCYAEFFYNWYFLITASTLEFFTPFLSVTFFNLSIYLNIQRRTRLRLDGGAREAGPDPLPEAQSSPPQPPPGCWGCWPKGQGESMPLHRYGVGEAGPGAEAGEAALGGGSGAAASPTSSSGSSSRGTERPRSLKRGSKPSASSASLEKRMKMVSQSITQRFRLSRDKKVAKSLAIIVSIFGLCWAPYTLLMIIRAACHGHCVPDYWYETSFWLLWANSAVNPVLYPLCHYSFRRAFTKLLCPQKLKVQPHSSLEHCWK
Histamine H1 receptor, sequence (P31389 whole entry): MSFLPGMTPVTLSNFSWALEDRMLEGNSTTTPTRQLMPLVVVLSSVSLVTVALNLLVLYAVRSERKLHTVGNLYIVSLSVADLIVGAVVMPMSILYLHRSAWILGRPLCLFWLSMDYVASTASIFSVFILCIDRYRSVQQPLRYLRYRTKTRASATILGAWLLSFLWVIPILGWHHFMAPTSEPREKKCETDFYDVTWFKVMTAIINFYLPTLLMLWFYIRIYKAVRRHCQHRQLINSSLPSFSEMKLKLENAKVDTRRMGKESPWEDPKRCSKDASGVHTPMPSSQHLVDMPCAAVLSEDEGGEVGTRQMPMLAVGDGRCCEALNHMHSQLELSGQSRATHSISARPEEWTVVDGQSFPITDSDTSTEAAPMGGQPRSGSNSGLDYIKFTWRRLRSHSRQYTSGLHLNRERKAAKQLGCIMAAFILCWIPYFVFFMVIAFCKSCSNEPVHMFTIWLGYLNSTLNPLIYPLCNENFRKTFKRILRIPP
Histamine H3 receptor (Mus musculus), sequence (P58406 whole entry): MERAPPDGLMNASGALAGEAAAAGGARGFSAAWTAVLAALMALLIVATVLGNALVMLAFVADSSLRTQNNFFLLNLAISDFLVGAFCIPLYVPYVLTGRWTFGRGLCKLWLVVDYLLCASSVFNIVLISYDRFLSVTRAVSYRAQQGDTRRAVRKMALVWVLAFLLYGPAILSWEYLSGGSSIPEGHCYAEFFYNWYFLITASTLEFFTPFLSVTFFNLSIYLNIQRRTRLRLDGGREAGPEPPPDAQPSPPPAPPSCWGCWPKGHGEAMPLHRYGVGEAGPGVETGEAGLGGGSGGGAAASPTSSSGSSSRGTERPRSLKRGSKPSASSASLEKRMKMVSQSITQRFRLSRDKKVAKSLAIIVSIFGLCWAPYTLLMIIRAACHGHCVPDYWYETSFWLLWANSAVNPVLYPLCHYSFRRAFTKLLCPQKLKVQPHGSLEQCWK

| Structure (SMILES) | ED50 [1] [mg/kg] | Ki (Histamine H3 receptor [2]) [nM] | further results |
| --- | --- | --- | --- |
| CCc1ccc(OCc2ccc(CN3CCCCC3)cc2)cc1 | 2.2 | 163 | – |
| Cc1cc(OCc2ccc(CN3CCCCC3)cc2)ccc1Cl | > 10 | 42 | – |
| Cc1ccc(OCc2ccc(CN3CCCCC3)cc2)cc1C | 4.8 | 149 | – |
| Clc1ccc(OCc2ccc(CN3CCCCC3)cc2)cc1 | > 10 | 124 | – |
| c1cc(CN2CCCCC2)ccc1COc1ccc(C2CCCC2)cc1 | 3.1 | 201 | – |
| Brc1ccc(OCc2ccc(CN3CCCCC3)cc2)cc1 | > 10 | 114 | – |
| c1ccc(CCc2ccc(OCc3ccc(CN4CCCCC4)cc3)cc2)cc1 | 30 | 890 | – |
| c1cc(CN2CCCCC2)ccc1COc1ccc2c(c1)CCC2 | 1.9 | 87 | – |
| Ic1ccc(OCc2ccc(CN3CCCCC3)cc2)cc1 | > 10 | 107 | – |
| COc1ccc(OCc2ccc(CN3CCCCC3)cc2)cc1 | 20 | 119 | – |
| CCCCc1ccc(OCc2ccc(CN3CCCCC3)cc2)cc1 | 2.8 | 169 | – |
| c1ccc(OCc2ccc(CN3CCCCC3)cc2)cc1 | 30 | 227 | – |
| CC(=O)c1ccc(OCc2ccc(CN3CCCC3)cc2)cc1 | 1.9 | 26 | Kb (Histamine H3 receptor [3]): 18.2 nM; Kb (Histamine H1 receptor): 9330 nM; Kb (Histamine H2 receptor): 7760 nM |
| O=[N+]([O-])c1ccc(OCCCCCN2CCCC2)cc1 | 1.1 | – | Ki (Histamine H3 receptor [4]): 39 nM |
| CC(C)c1ccc(OCc2ccc(CN3CCCCC3)cc2)cc1 | 3 | 253 | – |
| CCCc1ccc(OCc2ccc(CN3CCCCC3)cc2)cc1 | 4.3 | 257 | – |
| c1ccc(NCc2ccc(OCc3ccc(CN4CCCCC4)cc3)cc2)cc1 | 10 | 90 | – |
| Fc1cc(OCc2ccc(CN3CCCCC3)cc2)ccc1Cl | > 10 | 95 | – |
| c1ccc(Cc2ccc(OCc3ccc(CN4CCCCC4)cc3)cc2)cc1 | > 10 | 238 | – |
| c1cc(CN2CCCCC2)ccc1COc1ccc2c(c1)CCCC2 | 3.5 | 92 | – |

| Structure (SMILES) | ED50 [1] [mg/kg] | Ki (Histamine H3 receptor [2]) [nM] | further results |
| --- | --- | --- | --- |
| CC(=O)c1ccc(OCCCc2c[nH]cn2)cc1 | 0.24 | 87 | – |
| Fc1ccc(OCc2ccc(CN3CCCCC3)cc2)cc1 | 15 | 123 | – |
| CO/N=C(\C)c1ccc(OCc2ccc(CN3CCCCC3)cc2)cc1 | 6.4 | 129 | Kb (Histamine H3 receptor [3]): 288 nM; Kb (Histamine H1 receptor): 3470 nM; Kb (Histamine H2 receptor): 3980 nM |
| Cc1cccc(OCc2ccc(CN3CCCCC3)cc2)c1 | 20 | 334 | – |
| c1cc(CN2CCCCC2)ccc1COc1ccc(CN2CCCCC2)cc1 | 9.6 | 2.8 | Kb (Histamine H3 receptor [3]): 38 nM |
| CCN(CC)Cc1ccc(COc2ccc(C(C)=O)cc2)cc1 | 3.4 | 91 | – |
| FC(F)(F)c1ccc(OCc2ccc(CN3CCCCC3)cc2)cc1 | > 10 | 125 | – |
| C/C(=N\O)c1ccc(OCc2ccc(CN3CCCCC3)cc2)cc1 | 5 | 55 | Kb (Histamine H3 receptor [3]): 85.1 nM; Kb (Histamine H1 receptor): 7940 nM; Kb (Histamine H2 receptor): 14100 nM |
| O=C(c1ccc(OCc2ccc(CN3CCCCC3)cc2)cc1)C1CC1 | 5.9 | 66 | – |
| Clc1ccc(OCc2ccc(CN3CCCCC3)cc2)cc1Cl | > 10 | 167 | – |
| O=C(c1ccc(OCc2ccc(CN3CCCCC3)cc2)cc1)C1CCCC1 | 2.8 | 157 | Kb (Histamine H3 receptor [3]): 30.9 nM |
| CCCCCc1ccc(OCc2ccc(CN3CCCCC3)cc2)cc1 | 3 | – | – |
| c1cn(-c2ccc(OCc3ccc(CN4CCCCC4)cc3)cc2)cn1 | 4 | 27 | Kb (Histamine H3 receptor [3]): 15.8 nM |
| Cc1ccc(OCc2ccc(CN3CCCCC3)cc2)cc1 | 1.8 | – | – |
| CC(=O)c1ccc(OCc2ccc(CN3CCCCCC3)cc2)cc1 | 4.3 | 37 | Kb (Histamine H3 receptor [3]): 30.9 nM |
| c1ccc(Oc2ccc(OCc3ccc(CN4CCCCC4)cc3)cc2)cc1 | > 10 | 530 | – |
| c1ccc(COc2ccc(OCc3ccc(CN4CCCCC4)cc3)cc2)cc1 | > 30 | 550 | – |
| C(=C\c1ccc(OCc2ccc(CN3CCCCC3)cc2)cc1)/c1ccccc1 | > 10 | 761 | – |
| CC(=O)c1ccc(OCc2ccc(CN3CCCCC3)cc2)cc1 | 3.9 | 84 | Kb (Histamine H3 receptor [3]): 61.7 nM; IC50 [5]: 10400 nM; Kb (Histamine H1 receptor): 4570 nM; Kb (Histamine H2 receptor): 10200 nM |
| CCCOc1ccc(OCc2ccc(CN3CCCCC3)cc2)cc1 | 10 | 88 | – |

From ChEMBL document CHEMBL1136767, “Novel nonimidazole histamine H3 receptor antagonists: 1-(4-(phenoxymethyl)benzyl)piperidines and related compounds” (J Med Chem, 2003)
